Data set [1] concerns SH-SY5Y. Nature of the data set: Neuroprotection against H2O2-induced toxicity in human SH-SY5Y cells assessed as LDH release at 10 uM preincubated for 6 hrs followed by H2O2 addition and measured after 24 hrs (reference value: 339.93 +/- 3.66 U/L). The class given is functional. The gist of the method: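 Cells pretreated with test agent (1 or 10 μM), then 600 μM H₂O₂; plasma membrane damage read as LDH leakage into medium (U/L). DMSO below 0.1% in all groups. Mean ± S.E.M. of three independent experiments.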

Data set [2] concerns SH-SY5Y. In words: Protection against H2O2-induced oxidative stress in human SH-SY5Y cells assessed as reduction in reactive oxygen species level preincubated for 6 hrs followed by H2O2 addition and measured after 24 hrs by DHE dye based flow cytometry. The format is functional, cell-based. For orientation: In flow cytometry, cells or beads pass a laser one at a time.
The subject of data set [3] is SH-SY5Y. In words: Protection against H2O2-induced mitochondrial dysfunction in human SH-SY5Y cells assessed as mitochondrial membrane potential at 1 uM preincubated for 6 hrs followed by H2O2 addition and measured after 24 hrs by Rh123 staining based flow cytometry (reference value: 26.31 +/- 3.32%). The format is functional. In short, it runs like this:
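ΔΨm examined by inverted fluorescence microscopy and flow cytometry after pretreatment (1, 10 μM) and 600 μM H₂O₂. Reported as % of control. Mean ± S.E.M., three independent experiments.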

Data set [4] relates to SH-SY5Y. Nature of the data set: Protection against H2O2-induced apoptosis in human SH-SY5Y cells assessed as improvement in nuclear fragmentation at 1 to 10 uM preincubated for 6 hrs followed by H2O2 addition and measured after 24 hrs by Hoechst 33342 staining based inverted microscopic analysis. The format is functional, cell-based. In short, it runs like this:
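Hoechst 33342 nuclear staining after pretreatment and 600 μM H₂O₂. Nuclear fragmentation and DNA condensation were scored visually.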

Data set [5] concerns SH-SY5Y. Nature of the data set: Protection against H2O2-induced apoptosis in human SH-SY5Y cells assessed as viable cells at 10 uM preincubated for 6 hrs followed by H2O2 addition and measured after 24 hrs by Annexin V-FITC/propidium iodide staining based flow cytometry (reference value: 12.4%). The class given is functional. To be noted: read-out: Activity.
In data set [6] the test system is SH-SY5Y. Nature of the data set: Protection against H2O2-induced apoptosis in human SH-SY5Y cells assessed as late apoptotic cells at 10 uM preincubated for 6 hrs followed by H2O2 addition and measured after 24 hrs by Annexin V-FITC/propidium iodide staining based flow cytometry (reference value: 77.5%). The class given is functional.
The test system of data set [7] is SH-SY5Y. In words: Protection against H2O2-induced apoptosis in human SH-SY5Y cells assessed as late apoptotic cells at 10 uM preincubated for 6 hrs followed by H2O2 addition and measured after 24 hrs by Annexin V-FITC/propidium iodide staining based flow cytometry (reference value: 3.5%). The format is functional.
In data set [8] the test system is Mus musculus. Nature of the data set: Induction of motor impairment in C57Bl/6 mouse at 10 mg/kg, ig treated for 10 days measured after 4 to 72 hrs for 3 mins by rota rod test. The format is organism-based. As to conditions: in vivo, po. A general note: The rotarod test checks motor coordination on a turning rod.
Data set [9] has as its system Mus musculus. In words: Anti-parkinson's activity in MPTP-induced C57Bl/6 mouse model of Parkinson's disease assessed as increase in tyrosine hydroxylase expression in striatum at 10 to 20 mg/kg, ig pretreated for 10 days followed by MPTP challenge measured 10 days post MPTP addition by DAB staining based immunohistochemistry method. The class given is functional, organism-based. The gist of the method: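 Tissue taken 10 days after MPTP injection from mice dosed orally with 1 (10 or 20 mg/kg). TH in SNpc and striatum by western blot, and by DAB immunostaining. Three of the mice per group analysed. Mean ± S.D., n = 6 mice/group.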

Data set [10] concerns Mus musculus. Nature of the data set: Anti-parkinson's activity in MPTP-induced C57Bl/6 mouse model of Parkinson's disease assessed as decrease in cleaved caspase3 expression in substantia nigra at 10 to 20 mg/kg, ig pretreated for 10 days followed by MPTP challenge measured 10 days post MPTP addition by Western blot analysis. The format is functional, organism-based. The gist of the method:
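Substantia nigra from MPTP mice. Bax, Bcl-2 and cleaved caspase-3 measured by western blot, with Bcl-2/Bax ratio by densitometry. Mean ± S.D., n = 6 mice/group.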
(In western blotting, separated proteins are transferred to a membrane and probed.)

For data set [11], the system named is Mus musculus. Nature of the data set: Anti-parkinson's activity in MPTP-induced C57Bl/6 mouse model of Parkinson's disease assessed as decrease in cleaved caspase3 expression in striatum at 10 to 20 mg/kg, ig pretreated for 10 days followed by MPTP challenge measured 10 days post MPTP addition by Western blot analysis. The format is functional, organism-based.

The test system of data set [12] is Mus musculus. Nature of the data set: Anti-parkinson's activity in MPTP-induced C57Bl/6 mouse model of Parkinson's disease assessed as increase in SOD activity in striatum administered intragastrically pretreated for 10 days followed by MPTP challenge measured 10 days post MPTP addition by xanthine oxidase method. The class given is functional, organism-based. The gist of the method:
(§1)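 Striatum and SNpc from MPTP-treated mice dosed orally with 1 at 10 or 20 mg/kg. MDA level and SOD activity measured. Mean ± S.D., n = 6 mice/group.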

In data set [13] the test system is Mus musculus. In words: Anti-parkinson's activity in MPTP-induced C57Bl/6 mouse model of Parkinson's disease assessed as reduction in MDA level in substantia nigra administered intragastrically pretreated for 10 days followed by MPTP challenge measured 10 days post MPTP addition by thiobarbituric acid method. The class given is functional, organism-based. The gist of the method: as §1

Data set [14] can be described thus: Half life in Sprague-Dawley rat at 5 mg/kg, iv by LC-MS/MS analysis. The format is ADME, organism-based. As to conditions: in vivo. The gist of the method:
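Male Sprague–Dawley rats dosed with 1 at 5 mg/kg i.v. (vehicle 5% DMSO, 2% F68, 93% saline) or 25 mg/kg p.o. (0.5% methylcellulose with 1% Tween 80). Orbital blood sampled at 0.083–24 h, 12 time points. Plasma PK parameters derived. Mean ± SD, n = 3.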

Data set [15] in a line: Activation of PI3K/Akt/mTOR signaling in human SH-SY5Y cells assessed as up regulation of HO-1 expression at 1 uM after 24 hrs by Western blot analysis relative to control. The class given is cell-based. In short, it runs like this:
(§2)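 HO-1 western blot in SH-SY5Y cells incubated 24 h with 1 at 0.1, 1 or 10 μM, without H₂O₂. Band densitometry expressed as % of control. Mean ± S.E.M. from three independent experiments.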

Data set [16] is described as follows: Activation of PI3K/Akt/mTOR signaling in human SH-SY5Y cells assessed as up regulation of HO-1 expression after 24 hrs by Western blot analysis. The class given is cell-based. The gist of the method: as §2
Data set [17] in a line: Activation of PI3K/Akt/mTOR signaling in human SH-SY5Y cells assessed as up regulation of H2O2-induced HO-1 expression at 10 uM preincubated for 6 hrs followed by H2O2 addition and after 24 hrs in presence of MEK1/2 inhibitor U0126 by Western blot analysis. The class given is cell-based. The gist of the method: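 SH-SY5Y cells preincubated 1 h with one inhibitor: SB203580 10 μM, LY294002 5 μM, U0126 10 μM, SP600125 5 μM or rapamycin 100 nM. Then 1 (10 μM) for 6 h, then 600 μM H₂O₂. HO-1 measured by western blot and densitometry. Mean ± S.E.M., three independent experiments.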

A short description of data set [18]: Activation of PI3K/Akt/mTOR signaling in human SH-SY5Y cells assessed as increase in mTOR phosphorylation after 5 to 360 mins by Western blot analysis. The format is cell-based. The gist of the method:
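SH-SY5Y cells, unstimulated, exposed to 1 for 5, 15, 30, 60, 120, 240 or 360 min. Phospho-AKT and phospho-mTOR measured by western blot, reported as p-AKT/t-AKT and p-mTOR/t-mTOR ratios after densitometry. Mean ± S.E.M. of three independent experiments.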

The half-life is the time needed for the level to fall by half in the phase considered. A lower half-life goes with fast loss.

Activity calls are given as the source filed them.

`COC(=O)[C@H](Cc1ccccc1)NC(=O)/C=C/c1ccc(O)c(O)c1` [N-CAFFEOYL-PHENYLALANINE METHYL ESTER]: the Activity in data set [1] is 180.66 U/L; in data set [2], “Dose-dependent effect”; in data set [3] it was 79.4%; in data set [6] it was 4.3%; in [7], 1.5%; in [8] it was “Non-Toxic”. For the same compound, the Activity entry in data set [12] was “Dose-dependent effect”; in data set [13] it was “Dose-dependent effect”; in data set [15], 155%; in data set [16], “Dose-dependent effect”. The outcome in data set [4], in [9], in data set [10], in [11], in [17] and in [18] was Active. In addition, the viability at 10 µM in data set [5] was 89.8%. For the same compound, the half-life in [14] is 51 min.
